Measurements reported in ChEMBL document CHEMBL3751733, “Synergistic Antifungal Meroterpenes and Dioxolanone Derivatives from the Endophytic Fungus Guignardia sp” (J Nat Prod, 2015).
Values after ≈ are worked out from the molar mass of the structure shown. Active and inactive are the calls of the source. The calls are words filed in the database; no cut-off is given here.

Experiments:
Candida albicans [1] = assay: Synergistic antibiofilm activity against Candida albicans ATCC 24433 assessed as fractional inhibition concentration ratio after 24 hrs in presence of fluconazole by checkerboard assay; type: functional
How it was run: (§1)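 Preformed biofilms (1.0 × 10^6 cfu/mL in RPMI-1640/MOPS, 37 °C, 24 h) treated 24 h at 37 °C in a checkerboard: compounds 160 to 5 μg/mL, fluconazole 500 to 8 μg/mL. Read by 0.5 mg/mL XTT for 2 h at 490 nm, ≥80% reduction as endpoint; FICI calculated.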

MCF7 = assay: Cytotoxicity against human MCF7 cells by MTT assay; type: cell-based
How it was run: (§2)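 MTT assay with cisplatin as positive control.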

Candida albicans [2] = assay: Antifungal activity against Candida albicans ATCC 24433 assessed as fractional inhibition concentration index in presence of fluconazole by checkerboard assay; type: functional
How it was run: (§3)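 Checkerboard in RPMI-1640/MOPS, inoculum 1.0 × 10^4 cfu/mL, 35 °C, 24 h, OD 595 nm. Compound 25 to 0.8 μg/mL against fluconazole 4.0 to 0.0078 μg/mL. MIC = concentrations giving ≥80% growth reduction. FICI ≤ 0.5 counts as synergy; values compared at fluconazole 0.031 μg/mL.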

Bacillus subtilis = assay: Antibacterial activity against Bacillus subtilis ATCC 6633 by broth microdilution method; type: functional
How it was run: (§4)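 Broth microdilution in 96-well plates; MIC read by comparing OD with the growth control; amoxicillin and streptomycin as positive controls.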

Staphylococcus aureus = assay: Antibacterial activity against Staphylococcus aureus ATCC 25923 by broth microdilution method; type: functional; how it was run: as §4
U2OS = assay: Cytotoxicity against human U2OS cells by MTT assay; type: cell-based; how it was run: as §2
Candida albicans [3] = assay: Antifungal activity against Candida albicans ATCC 24433 assessed as fractional inhibition concentration ratio in presence of fluconazole by checkerboard assay; type: functional; how it was run: as §3
Pseudomonas aeruginosa = assay: Antibacterial activity against Pseudomonas aeruginosa ATCC 9027 by broth microdilution method; type: functional; how it was run: as §4
Candida albicans [4] = assay: Antibiofilm activity against Candida albicans ATCC 24433 after 24 hrs in presence of fluconazole by XTT-based colorimetric assay; type: functional; conditions: ATCC 24433, 24 h; how it was run: as §1
Candida albicans [5] = assay: Antifungal activity against Candida albicans ATCC 24433 assessed as synergistic growth inhibition after 24 hrs in presence of fluconazole by broth microdilution assay; type: functional; conditions: ATCC 24433, 24 h; how it was run: as §3
Candida albicans [6] = assay: Antifungal activity against Candida albicans ATCC 24433 assessed as growth inhibition after 24 hrs by broth microdilution assay; type: functional; conditions: ATCC 24433, 24 h
How it was run: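 Broth microdilution: 24-h colonies suspended in 0.85% saline, diluted in RPMI-1640 with MOPS to 1.0 × 10^4 cfu/mL final, mixed 1:1 with sample; 35 °C, 24 h; OD 595 nm. MIC = lowest concentration giving 80% growth reduction. Fluconazole positive control; SD from three independent experiments.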

HepG2 = assay: Cytotoxicity against human HepG2 cells by MTT assay; type: cell-based; how it was run: as §2
Candida albicans [7] = assay: Synergistic antibiofilm activity against Candida albicans ATCC 24433 assessed as fractional inhibition concentration index after 24 hrs in presence of fluconazole checkerboard assay; type: functional; how it was run: as §1
Escherichia coli = assay: Antibacterial activity against Escherichia coli ATCC 25922 by broth microdilution method; type: functional; how it was run: as §4
Candida albicans [8] = assay: Antibiofilm activity against Candida albicans ATCC 24433 after 24 hrs by XTT-based colorimetric assay; type: functional; conditions: ATCC 24433, 24 h
How it was run: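 XTT assay: YPD overnight culture, PBS-washed, 1.0 × 10^6 cfu/mL in RPMI-1640/MOPS; biofilms formed at 37 °C for 24 h, washed, then treated 24 h at 37 °C; 0.5 mg/mL XTT for 2 h, read at 490 nm. MIC = lowest concentration giving ≥80% reduction in XTT signal.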

Candida albicans [9] = assay: Potentiation of antifungal activity of fluconazole against Candida albicans ATCC 24433 by checkerboard assay; type: functional; how it was run: as §3
Candida albicans [10] = assay: Synergistic antibiofilm activity against Candida albicans ATCC 24433 assessed as reduction in biofilm formation at 40 to 80 ug/ml in presence of 63 ug/ml fluconazole by scanning electron microscopic analysis; type: functional, organism-based
How it was run: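 Biofilms grown 24 h at 37 °C on poly-L-lysine-treated glass coverslips from 1.0 × 10^6 cfu/mL, washed, then exposed 24 h to compound plus fluconazole; fixed in 2.5% glutaraldehyde (0.2 M PBS, pH 7.2) and 1% osmium, ethanol-dehydrated, critical-point dried, gold-coated; SEM at 10 kV.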

Candida albicans [11] = assay: Antibiofilm activity against Candida albicans ATCC 24433 at 1000 ug/ml after 24 hrs by scanning electron microscopic analysis; type: functional, organism-based
How it was run: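 Biofilms grown from 1.0 × 10^6 cfu/mL suspensions on poly-L-lysine-treated glass coverslips, 37 °C for 24 h. PBS-washed three times, then exposed to drug for another 24 h. Fixed overnight in 2.5% glutaraldehyde in 0.2 M PBS (pH 7.2), then 1% osmium for 2 h. Ethanol-dehydrated, critical-point dried, gold-coated, and imaged by SEM at high vacuum, 10 kV.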

Candida albicans [12] = assay: Antibiofilm activity against Candida albicans ATCC 24433 at 1000 ug/ml after 24 hrs by XTT-based colorimetric assay; type: functional, organism-based
How it was run: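 Biofilms grown from overnight YPD cells, PBS-washed and resuspended to 1.0 × 10^6 cfu/mL in RPMI-1640 plus MOPS, 37 °C for 24 h. After three PBS washes, treated a further 24 h at 37 °C. Then 0.5 mg/mL XTT for 2 h, read at 490 nm. MIC taken as the lowest concentration giving ≥80% reduction in XTT reduction.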

Row | SMILES | Ratio (Candida albicans [1]) | Activity (MCF7) | fractional inhibitory concentration index (FICI) (Candida albicans [2]) | MIC (Bacillus subtilis) [µg/mL] | MIC (Staphylococcus aureus) [µg/mL] | Activity (U2OS) | Ratio (Candida albicans [3]) | MIC (Pseudomonas aeruginosa) [µg/mL] | MIC80 (Candida albicans [4]) [µg/mL] | MIC80 (Candida albicans [5]) [µg/mL] | MIC80 (Candida albicans [6]) [µg/mL] | Activity (HepG2) | fractional inhibitory concentration index (FICI) (Candida albicans [7]) | MIC (Escherichia coli) [µg/mL] | MIC80 (Candida albicans [8]) [µg/mL] | MIC (Candida albicans [5]) [µg/mL] | fold change (FC) (Candida albicans [9]) | Activity (Candida albicans [10]) | Activity (Candida albicans [11]) | Activity (Candida albicans [12])
1 | Oc1cccc2c1[C@H](O)[C@@H]1O[C@@H]1C21Oc2cccc3cccc(c23)O1 | 0.28 | Non-toxic | 0.38 | 59.5 (≈ 178 µM) | 37.7 (≈ 113 µM) | Non-toxic | 0.26 | 45.5 (≈ 136 µM) | 40 | 6.3 | 24.3 (≈ 72.7 µM) | Non-toxic | <0.34 | > 100 | 145 (≈ 434 µM) |  |  |  |  | 
2 | C[C@](O)(CO)[C@@H]1CC[C@@]2(C)OC3=C(C[C@@H]12)C(=O)[C@]1(O)CO[C@H]3C1 | <0.4 | Non-toxic | <0.38 |  |  | Non-toxic | <0.25 |  | 80 | 25 | > 100 | Non-toxic | <0.46 |  | > 200 |  |  |  |  | 
3 | CC(C)[C@H]1OC(=O)[C@H](Cc2ccccc2)N(C)C(=O)[C@@H](C(C)C)OC(=O)[C@H](Cc2ccccc2)N(C)C(=O)[C@@H](C(C)C)OC(=O)[C@H](Cc2ccccc2)N(C)C1=O | <0.25 |  | <0.13 |  |  |  | <0.013 |  | 40 |  | > 100 |  | <0.31 |  | > 200 | 1.3 | >16 |  |  | 
4 | CC(C)(O)[C@@H]1CC[C@@]2(C)OC3=C(C[C@@H]12)C(=O)[C@]1(O)CO[C@H]3C1 | <0.4 | Non-toxic | 0.32 | 67.7 (≈ 220 µM) | > 100 | Non-toxic |  | 52.1 (≈ 169 µM) | 80 | 6.3 | 15.5 (≈ 50.3 µM) | Non-toxic | <0.46 | 35.9 (≈ 116 µM) | > 200 |  |  |  |  | 
5 | C=C(C)[C@@H]1[C@H](O)C[C@@]2(C)OC3=C(C[C@@H]12)C(=O)[C@]1(O)CO[C@H]3C1 | <0.25 | Non-toxic | <0.38 | 73.5 (≈ 240 µM) | 73.6 (≈ 240 µM) | Non-toxic | <0.25 | 53.2 (≈ 174 µM) | 40 | 25 | > 100 | Non-toxic | <0.31 | 88.3 (≈ 288 µM) | > 200 |  | >16 |  |  | 
6 | C[C@@]12CC[C@@H]([C@](C)(O)CO)[C@@H]1CC1=C(O2)[C@@H]2C[C@@](O)(CO2)C1=O | <0.25 | Non-toxic | 0.23 | > 100 | 79.2 (≈ 244 µM) | Non-toxic | 0.11 | > 100 | 40 | 6.3 | 57.3 (≈ 177 µM) | Non-toxic | <0.31 | 78 (≈ 240 µM) | > 200 |  | >16 | Active |  | 
7 | CC(C)[C@@]1(C(=O)O)OC(=O)/C(=C/c2ccccc2)O1 | <0.1 | Non-toxic | 0.19 |  |  | Non-toxic | 0.07 |  | 20 | 6.3 | 87.5 (≈ 334 µM) | Non-toxic | <0.16 |  | > 200 |  |  |  |  | 
8 | C=C(C)[C@@H]1CC[C@@]2(C)OC3=C(C[C@@H]12)C(=O)[C@]1(O)CO[C@H]3C1 |  | Non-toxic |  | > 100 | > 100 | Non-toxic |  | 25.5 (≈ 87.8 µM) |  |  |  | Non-toxic |  | > 100 | > 200 |  |  |  |  | 
9 | OC(Cn1cncn1)(Cn1cncn1)c1ccc(F)cc1F [FLUCONAZOLE] |  |  |  |  |  |  |  |  |  |  | 0.25 (≈ 0.816 µM) |  |  |  | > 1000 |  |  |  | inactive | inactive
